According to ChEMBL document CHEMBL4411315, “Discovery of Novel Dual Histone Deacetylase and Mammalian Target of Rapamycin Target Inhibitors as a Promising Strategy for Cancer Therapy” (J Med Chem, 2019):
Active and inactive are the calls of the source. The calls are words filed in the database; no cut-off is given here.

Key:
MM1.S [1] = test: Antiproliferative activity against human MM1S cells after 72 hrs by MTT assay; format: functional, cell-based
Histone deacetylase 3 = Histone deacetylase 3 (Homo sapiens, UniProt O15379); test: Inhibition of recombinant full length HDAC3 (unknown origin) using Ac-peptide-AMC as substrate preincubated for 15 mins followed by substrate addition and measured after 1 hr by fluorescence assay
Histone deacetylase 2 = Histone deacetylase 2 (Homo sapiens, UniProt Q92769); test: Inhibition of recombinant full length human HDAC2 expressed in baculovirus expression system using Ac-peptide-AMC as substrate preincubated for 15 mins followed by substrate addition and measured after 1 hr by fluorescence assay
[2] = biological target: T1, Serine/threonine-protein kinase mTOR (Homo sapiens, UniProt P42345); test: Inhibition of recombinant N-terminal FLAG-tagged human mTOR (1362 to end residues) using ULight-4E-BP1 (Thr37/46) peptide as substrate after 1 hr by fluorescence assay
Summary of the method: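 mTOR enzyme, ATP, compound and ULight-4E-BP1 (Thr37/46) peptide in kinase buffer were incubated 1 h at room temperature. EDTA quench plus Eu-anti-phospho-4E-BP1 antibody was added and equilibrated 1 h. TR-FRET was read at excitation 320 or 340 nm and emission 665 nm. Curves were fitted, and values are means of at least two experiments.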

HCT-116 = test: Antiproliferative activity against human HCT116 cells after 72 hrs by MTT assay; format: functional, cell-based; conditions: HCT-116, 72 h
Histone deacetylase 1 = Histone deacetylase 1 (Homo sapiens, UniProt Q13547); test: Inhibition of recombinant full length HDAC1 (unknown origin) using Ac-peptide-AMC as substrate preincubated for 15 mins followed by substrate addition and measured after 1 hr by fluorescence assay
[3] = biological target: Protein deacetylase HDAC6 (Homo sapiens, UniProt Q9UBN7); test: Inhibition of recombinant full length HDAC6 (unknown origin) using Ac-peptide-AMC as substrate preincubated for 15 mins followed by substrate addition and measured after 1 hr by fluorescence assay
MCF7 = test: Antiproliferative activity against human MCF7 cells after 72 hrs by MTT assay; format: functional, cell-based; conditions: MCF7, 72 h
[4] = biological target: T1, Serine/threonine-protein kinase mTOR; test: Inhibition of recombinant N-terminal FLAG-tagged human mTOR (1362 to end residues) at 500 nM using ULight-4E-BP1 (Thr37/46) peptide as substrate after 1 hr by fluorescence assay relative to control
Raji = test: Antiproliferative activity against human Raji cells after 72 hrs by MTT assay; format: functional, cell-based
Summary of the method: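 Log-phase cells were plated at 10000-15000 per well and exposed to serial concentrations after 24 h for 72 h. Read-out was MTT for 1-3 h, then 20% SDS overnight and absorbance at 570 nm. IC50 was calculated from growth versus untreated control, as mean ± SEM of at least three independent experiments.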

Histone deacetylase 8 = Histone deacetylase 8 (Homo sapiens, UniProt Q9BY41); test: Inhibition of recombinant full length C-terminal His-tagged human HDAC8 expressed in baculovirus expression system using Ac-peptide-AMC as substrate preincubated for 15 mins followed by substrate addition and measured after 1 hr by fluorescence assay
[5] = biological target: Polyamine deacetylase HDAC10 (Homo sapiens, UniProt Q969S8); test: Inhibition of recombinant full length N-terminal FLAG-tagged human HDAC10 expressed in baculovirus infected sf9 cells using Ac-peptide-AMC as substrate preincubated for 15 mins followed by substrate addition and measured after 1 hr by fluorescence assay
[6] = biological target: PI3-kinase p110-alpha/p85-alpha (Homo sapiens) (UniProt P27986+P42336); test: Inhibition of recombinant human full length N-terminal His-tagged/untagged p110alpha/p85alpha expressed in baculovirus expression system at 500 nM using PIP2 as substrate after 1 hr by Kinase-Glo reagent-based assay relative to control
MV4-11 [7] = test: Induction of apoptosis in human MV4-11 cells assessed as late apoptotic cells at 1 uM after 48 hrs by Annexin V-FITC/propidium iodide staining-based flow cytometric analysis (reference value: 5.03%); format: functional
[8] = biological target: T1, Serine/threonine-protein kinase mTOR; conditions: MV4-11, 10 uM
MV4-11 [9] = test: Induction of apoptosis in human MV4-11 cells assessed as necrotic cells at 1 uM after 48 hrs by Annexin V-FITC/propidium iodide staining-based flow cytometric analysis (reference value: 0.17%); format: functional
[10] = Toxicity against NOD/SCID mouse xenografted with human MM1S cells assessed as mouse survival at 25 mg/kg, po qd administered for 10 days co-treated with 50 mg/kg SAHA; format: organism-based; conditions: in vivo, 240 h
Summary of the method: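 MM1S s.c. xenograft: 10^7 cells in serum-free RPMI 1640, right flank, female NOD/SCID mice aged 5-6 weeks, randomised at 100-200 mm3 (n=6 per group). Oral daily dosing used physiological saline with 2.5% DMSO and 10% cyclodextrin, pH 9; the combination was given as a suspension. Caliper measurements were taken every 2 days. Survivors were counted.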

MV4-11 [11] = test: Antiproliferative activity against human MV4-11 cells after 72 hrs by MTT assay; format: functional, cell-based; conditions: MV4-11, 72 h
OCI-AML2 = test: Antiproliferative activity against human OCI-AML2 cells after 72 hrs by MTT assay; format: functional, cell-based; conditions: OCI-AML2, 72 h
MV4-11 [12] = test: Induction of apoptosis in human MV4-11 cells assessed as viable cells at 0.3 uM after 48 hrs in presence of 1 uM SAHA by Annexin V-FITC/propidium iodide staining-based flow cytometric analysis (reference value: 84.1%); format: functional
MM1.S [13] = test: Induction of apoptosis in human MM1S cells assessed as late apoptotic cells at 0.3 uM after 48 hrs in presence of 1 uM SAHA by Annexin V-FITC/propidium iodide staining-based flow cytometric analysis (reference value: 0.42%); format: functional
MM1.S [14] = test: Induction of apoptosis in human MM1S cells assessed as early apoptotic cells at 1 uM after 48 hrs by Annexin V-FITC/propidium iodide staining-based flow cytometric analysis (reference value: 0.38%); format: functional
MV4-11 [15] = test: Induction of apoptosis in human MV4-11 cells assessed as necrotic cells at 0.3 uM after 48 hrs in presence of 1 uM SAHA by Annexin V-FITC/propidium iodide staining-based flow cytometric analysis (reference value: 0.17%); format: functional
MM1.S [16] = test: Induction of apoptosis in human MM1S cells assessed as early apoptotic cells at 0.3 uM after 48 hrs in presence of 1 uM SAHA by Annexin V-FITC/propidium iodide staining-based flow cytometric analysis (reference value: 0.38%); format: functional
MV4-11 [17] = test: Induction of apoptosis in human MV4-11 cells assessed as late apoptotic cells at 0.3 uM after 48 hrs in presence of 1 uM SAHA by Annexin V-FITC/propidium iodide staining-based flow cytometric analysis (reference value: 5.03%); format: functional
MM1.S [18] = test: Induction of apoptosis in human MM1S cells assessed as necrotic cells at 1 uM after 48 hrs by Annexin V-FITC/propidium iodide staining-based flow cytometric analysis (reference value: 0.32%); format: functional
MM1.S [19] = test: Induction of apoptosis in human MM1S cells assessed as necrotic cells at 0.3 uM after 48 hrs in presence of 1 uM SAHA by Annexin V-FITC/propidium iodide staining-based flow cytometric analysis (reference value: 0.32%); format: functional
OCI-AML-3 = test: Antiproliferative activity against human OCI-AML3 cells after 72 hrs by MTT assay; format: functional, cell-based; conditions: OCI-AML-3, 72 h
MV4-11 [20] = test: Induction of apoptosis in human MV4-11 cells assessed as viable cells at 1 uM after 48 hrs by Annexin V-FITC/propidium iodide staining-based flow cytometric analysis (reference value: 84.1%); format: functional; conditions: Homo sapiens, MV4-11, 48 h; read-out: Activity
MV4-11 [21] = test: Induction of apoptosis in human MV4-11 cells assessed as early apoptotic cells at 0.3 uM after 48 hrs in presence of 1 uM SAHA by Annexin V-FITC/propidium iodide staining-based flow cytometric analysis (reference value: 10.7%); format: functional
MM1.S [22] = test: Antitumor activity against human MM1S cells xenografted in NOD/SCID mouse assessed as tumor growth inhibition at 25 mg/kg, po qd administered for 10 days and measured every 2 days post last dose in presence of 50 mg/kg SAHA by caliper method relative to control
MM1.S [23] = test: Induction of apoptosis in human MM1S cells assessed as viable cells at 0.3 uM after 48 hrs in presence of 1 uM SAHA by Annexin V-FITC/propidium iodide staining-based flow cytometric analysis (reference value: 98.9%); format: functional
MV4-11 [24] = test: Induction of apoptosis in human MV4-11 cells assessed as early apoptotic cells at 1 uM after 48 hrs by Annexin V-FITC/propidium iodide staining-based flow cytometric analysis (reference value: 10.7%); format: functional
MM1.S [25] = test: Induction of apoptosis in human MM1S cells assessed as late apoptotic cells at 1 uM after 48 hrs by Annexin V-FITC/propidium iodide staining-based flow cytometric analysis (reference value: 0.42%); format: functional
[26] = biological target: T1, Serine/threonine-protein kinase mTOR; conditions: MV4-11, 1 to 10 uM
[27] = biological target: T1, Serine/threonine-protein kinase mTOR; conditions: MV4-11, 1 to 10 uM; remark: listed apart in the source
MM1.S [28] = test: Induction of apoptosis in human MM1S cells assessed as viable cells at 1 uM after 48 hrs by Annexin V-FITC/propidium iodide staining-based flow cytometric analysis (reference value: 98.9%); format: functional; conditions: Homo sapiens, MM1.S, 48 h; read-out: Activity

Chain of Histone deacetylase 1 (Q13547 whole entry): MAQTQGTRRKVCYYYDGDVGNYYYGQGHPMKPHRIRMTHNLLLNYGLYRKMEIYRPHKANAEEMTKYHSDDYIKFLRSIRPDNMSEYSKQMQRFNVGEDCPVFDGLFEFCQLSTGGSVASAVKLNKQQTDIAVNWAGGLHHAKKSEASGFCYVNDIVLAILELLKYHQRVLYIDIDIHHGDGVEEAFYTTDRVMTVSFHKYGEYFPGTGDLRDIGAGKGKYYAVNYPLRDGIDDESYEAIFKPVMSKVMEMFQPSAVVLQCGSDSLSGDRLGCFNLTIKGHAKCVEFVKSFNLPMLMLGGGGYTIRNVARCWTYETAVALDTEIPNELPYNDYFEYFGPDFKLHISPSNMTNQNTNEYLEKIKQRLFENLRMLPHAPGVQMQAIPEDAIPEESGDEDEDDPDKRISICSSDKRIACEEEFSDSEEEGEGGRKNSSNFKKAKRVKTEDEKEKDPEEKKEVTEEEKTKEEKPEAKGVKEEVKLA
Chain of Histone deacetylase 2 (Q92769 whole entry): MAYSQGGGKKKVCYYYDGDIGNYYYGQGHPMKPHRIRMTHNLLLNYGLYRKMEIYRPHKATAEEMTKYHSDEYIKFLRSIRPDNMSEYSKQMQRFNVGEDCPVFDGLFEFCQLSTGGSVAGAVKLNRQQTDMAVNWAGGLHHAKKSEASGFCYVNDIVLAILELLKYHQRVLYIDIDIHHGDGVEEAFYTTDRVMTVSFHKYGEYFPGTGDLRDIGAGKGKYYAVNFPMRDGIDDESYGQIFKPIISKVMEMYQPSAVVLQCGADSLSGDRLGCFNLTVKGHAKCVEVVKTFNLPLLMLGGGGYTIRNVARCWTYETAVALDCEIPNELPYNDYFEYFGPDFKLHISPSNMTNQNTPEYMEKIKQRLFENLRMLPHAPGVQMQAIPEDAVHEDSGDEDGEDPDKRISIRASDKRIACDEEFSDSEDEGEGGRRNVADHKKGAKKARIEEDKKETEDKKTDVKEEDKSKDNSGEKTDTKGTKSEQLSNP
Chain of Histone deacetylase 8 (Q9BY41 whole entry): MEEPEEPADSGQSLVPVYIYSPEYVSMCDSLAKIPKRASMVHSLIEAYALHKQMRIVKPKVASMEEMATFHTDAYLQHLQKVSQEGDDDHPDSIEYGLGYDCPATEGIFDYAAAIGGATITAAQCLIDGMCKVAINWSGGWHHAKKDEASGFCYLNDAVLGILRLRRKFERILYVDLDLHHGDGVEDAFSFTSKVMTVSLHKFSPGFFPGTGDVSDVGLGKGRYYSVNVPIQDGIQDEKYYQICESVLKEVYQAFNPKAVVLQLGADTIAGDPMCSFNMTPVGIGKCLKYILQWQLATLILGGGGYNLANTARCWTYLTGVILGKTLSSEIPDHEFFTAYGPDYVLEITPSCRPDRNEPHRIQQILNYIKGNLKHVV
Chain of Protein deacetylase HDAC6 (Q9UBN7 whole entry): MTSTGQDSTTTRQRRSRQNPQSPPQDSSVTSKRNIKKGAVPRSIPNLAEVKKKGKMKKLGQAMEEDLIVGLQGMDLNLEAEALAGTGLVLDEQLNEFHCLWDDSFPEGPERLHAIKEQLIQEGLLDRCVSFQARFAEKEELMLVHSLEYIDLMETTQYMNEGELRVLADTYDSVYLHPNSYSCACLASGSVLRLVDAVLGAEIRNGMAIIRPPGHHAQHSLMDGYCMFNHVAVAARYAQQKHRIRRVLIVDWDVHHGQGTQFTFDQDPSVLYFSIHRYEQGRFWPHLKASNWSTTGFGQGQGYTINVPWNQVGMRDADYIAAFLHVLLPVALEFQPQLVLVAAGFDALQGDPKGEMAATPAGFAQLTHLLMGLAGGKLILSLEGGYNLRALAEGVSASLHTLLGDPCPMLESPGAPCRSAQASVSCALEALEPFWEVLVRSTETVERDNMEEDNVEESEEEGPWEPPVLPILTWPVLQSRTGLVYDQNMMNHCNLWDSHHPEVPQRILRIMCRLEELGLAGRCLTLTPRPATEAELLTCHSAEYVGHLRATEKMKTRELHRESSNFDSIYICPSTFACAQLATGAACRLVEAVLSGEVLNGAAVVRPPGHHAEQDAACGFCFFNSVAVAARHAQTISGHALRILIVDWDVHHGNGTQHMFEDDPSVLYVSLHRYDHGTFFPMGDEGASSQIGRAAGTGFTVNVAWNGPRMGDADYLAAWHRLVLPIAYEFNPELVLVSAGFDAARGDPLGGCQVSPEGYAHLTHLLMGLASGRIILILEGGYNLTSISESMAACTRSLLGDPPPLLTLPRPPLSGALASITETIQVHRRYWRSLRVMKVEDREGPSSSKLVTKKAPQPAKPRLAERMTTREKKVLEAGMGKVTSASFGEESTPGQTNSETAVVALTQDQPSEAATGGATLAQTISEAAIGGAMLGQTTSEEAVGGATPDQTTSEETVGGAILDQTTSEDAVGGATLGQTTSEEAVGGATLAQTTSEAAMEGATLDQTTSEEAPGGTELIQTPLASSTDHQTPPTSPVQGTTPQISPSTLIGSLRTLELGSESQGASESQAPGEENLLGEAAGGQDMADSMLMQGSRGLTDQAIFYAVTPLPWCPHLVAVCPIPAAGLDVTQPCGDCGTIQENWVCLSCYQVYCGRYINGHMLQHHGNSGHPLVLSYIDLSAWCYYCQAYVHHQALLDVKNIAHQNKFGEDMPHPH
Chain of Polyamine deacetylase HDAC10 (Q969S8 whole entry): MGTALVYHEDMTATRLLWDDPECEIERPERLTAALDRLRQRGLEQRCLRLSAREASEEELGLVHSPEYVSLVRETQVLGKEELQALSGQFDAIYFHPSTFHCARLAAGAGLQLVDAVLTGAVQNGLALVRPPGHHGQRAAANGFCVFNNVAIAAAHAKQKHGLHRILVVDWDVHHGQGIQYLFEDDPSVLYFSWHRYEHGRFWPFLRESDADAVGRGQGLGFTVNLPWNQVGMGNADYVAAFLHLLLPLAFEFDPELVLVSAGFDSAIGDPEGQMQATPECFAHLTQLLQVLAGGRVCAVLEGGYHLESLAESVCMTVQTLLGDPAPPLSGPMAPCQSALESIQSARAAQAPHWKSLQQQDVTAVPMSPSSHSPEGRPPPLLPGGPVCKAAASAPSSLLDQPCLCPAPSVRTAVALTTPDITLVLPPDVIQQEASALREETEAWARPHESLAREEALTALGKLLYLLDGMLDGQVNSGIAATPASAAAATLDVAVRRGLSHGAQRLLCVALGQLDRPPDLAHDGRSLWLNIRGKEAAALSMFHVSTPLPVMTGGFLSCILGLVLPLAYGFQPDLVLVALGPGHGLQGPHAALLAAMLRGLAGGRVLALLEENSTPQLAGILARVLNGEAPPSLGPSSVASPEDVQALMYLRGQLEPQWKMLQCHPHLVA
Chain of Histone deacetylase 3 (O15379 whole entry): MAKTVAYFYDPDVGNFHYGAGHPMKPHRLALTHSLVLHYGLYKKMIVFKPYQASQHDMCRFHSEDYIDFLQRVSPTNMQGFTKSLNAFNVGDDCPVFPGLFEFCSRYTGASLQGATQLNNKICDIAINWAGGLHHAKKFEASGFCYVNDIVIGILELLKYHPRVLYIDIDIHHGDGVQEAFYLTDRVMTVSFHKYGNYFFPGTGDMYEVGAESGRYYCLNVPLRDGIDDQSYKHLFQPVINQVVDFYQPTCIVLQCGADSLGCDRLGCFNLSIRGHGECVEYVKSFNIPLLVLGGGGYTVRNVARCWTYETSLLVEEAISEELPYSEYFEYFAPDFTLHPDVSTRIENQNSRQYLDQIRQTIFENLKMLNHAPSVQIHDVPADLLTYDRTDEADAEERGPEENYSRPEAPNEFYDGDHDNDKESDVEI

Which IC50 (MM1.S [1]) does the source give for `Nc1ccc(-c2nc(N3CCOCC3)c3cnn(CCCCCCC(=O)NO)c3n2)cc1` here?
The IC50 was 18.9 nM.

And the IC50 (Histone deacetylase 3)?
The IC50 was 4.21 nM.

And the IC50 (Histone deacetylase 2)?
The IC50 was 1.6 nM.

And the IC50 [2]?
The IC50 was 40 nM.

What about the IC50 (HCT-116) of the same compound?
Its IC50 is 7.1 nM.

And the IC50 (Histone deacetylase 1)?
Its IC50 is 0.21 nM.

And the IC50 [3]?
The IC50 was 2.43 nM.

What about the IC50 (MCF7) of the same compound?
Its IC50 is 63.7 nM.

And the inhibition [4]?
The inhibition was 95%.

And the IC50 (Raji)?
The IC50 was 7.1 nM.

And the IC50 (Histone deacetylase 8)?
Its IC50 is 35.7 nM.

What about the IC50 [5] of the same compound?
Its IC50 is 1.43 nM.

What about the inhibition [6] of the same compound?
Its inhibition is 16%.

Which results are given for `CO[C@H]1C[C@@H]2CC[C@@H](C)[C@@](O)(O2)C(=O)C(=O)N2CCCC[C@H]2C(=O)O[C@H]([C@H](C)C[C@@H]2CC[C@@H](O)[C@H](OC)C2)CC(=O)[C@H](C)/C=C(\C)[C@@H](O)[C@@H](OC)C(=O)[C@H](C)C[C@H](C)/C=C/C=C/C=C/1C` [SIROLIMUS]?
Activity (MV4-11 [7]): 5.77%; inhibition [8]: Active; Activity (MV4-11 [9]): 0.6%; Activity [10]: Non-Toxic; IC50 (MV4-11 [11]): > 500 nM; IC50 (OCI-AML2): > 500 nM; Activity (MV4-11 [12]): 17.1%; Activity (MM1.S [13]): 29.7%; Activity (MM1.S [14]): 0.45%; Activity (MV4-11 [15]): 3.48%; Activity (MM1.S [16]): 15%; Activity (MV4-11 [17]): 42.4%; Activity (MM1.S [18]): 0.47%; Activity (MM1.S [19]): 1.74%; IC50 (OCI-AML-3): > 500 nM; viability at 1 µM (MV4-11 [20]): 78.3%; Activity (MV4-11 [21]): 37%; TGI (MM1.S [22]): 73.8%; Activity (MM1.S [23]): 53.6%; Activity (MV4-11 [24]): 15.3%; Activity (MM1.S [25]): 2.81%; inhibition [26]: Active; inhibition [27]: Active; viability at 1 µM (MM1.S [28]): 96.3%
